Experimental data as given in ChEMBL document CHEMBL1137287, “Peptidyl-urea based inhibitors of soluble epoxide hydrolases” (Bioorg Med Chem Lett, 2006).

Tests used:
[1] = biological target: T1, Bifunctional epoxide hydrolase 2 (Homo sapiens, UniProt P34913); test: Inhibition of human recombinant soluble Epoxide hydrolase
T1 sequence (P34913 whole entry): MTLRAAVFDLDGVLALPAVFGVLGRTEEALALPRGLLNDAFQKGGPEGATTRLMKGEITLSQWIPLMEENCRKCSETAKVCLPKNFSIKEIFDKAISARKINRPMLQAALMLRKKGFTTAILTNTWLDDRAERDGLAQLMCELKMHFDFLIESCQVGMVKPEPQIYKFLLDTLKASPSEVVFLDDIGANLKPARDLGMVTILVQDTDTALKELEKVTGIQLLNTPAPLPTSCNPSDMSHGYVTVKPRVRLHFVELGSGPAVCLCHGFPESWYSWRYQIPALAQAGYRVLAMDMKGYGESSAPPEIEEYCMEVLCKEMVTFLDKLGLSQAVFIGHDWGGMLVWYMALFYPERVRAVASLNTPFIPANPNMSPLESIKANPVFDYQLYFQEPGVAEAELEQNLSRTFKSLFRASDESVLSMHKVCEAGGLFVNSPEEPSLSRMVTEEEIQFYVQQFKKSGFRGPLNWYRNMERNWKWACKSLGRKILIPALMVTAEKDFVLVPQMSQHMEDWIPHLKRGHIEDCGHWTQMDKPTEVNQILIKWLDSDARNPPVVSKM

[2] = biological target: T2, Bifunctional epoxide hydrolase 2 (Mus musculus, UniProt P34914); test: Inhibition of mouse recombinant soluble Epoxide hydrolase
T2 sequence (P34914 whole entry): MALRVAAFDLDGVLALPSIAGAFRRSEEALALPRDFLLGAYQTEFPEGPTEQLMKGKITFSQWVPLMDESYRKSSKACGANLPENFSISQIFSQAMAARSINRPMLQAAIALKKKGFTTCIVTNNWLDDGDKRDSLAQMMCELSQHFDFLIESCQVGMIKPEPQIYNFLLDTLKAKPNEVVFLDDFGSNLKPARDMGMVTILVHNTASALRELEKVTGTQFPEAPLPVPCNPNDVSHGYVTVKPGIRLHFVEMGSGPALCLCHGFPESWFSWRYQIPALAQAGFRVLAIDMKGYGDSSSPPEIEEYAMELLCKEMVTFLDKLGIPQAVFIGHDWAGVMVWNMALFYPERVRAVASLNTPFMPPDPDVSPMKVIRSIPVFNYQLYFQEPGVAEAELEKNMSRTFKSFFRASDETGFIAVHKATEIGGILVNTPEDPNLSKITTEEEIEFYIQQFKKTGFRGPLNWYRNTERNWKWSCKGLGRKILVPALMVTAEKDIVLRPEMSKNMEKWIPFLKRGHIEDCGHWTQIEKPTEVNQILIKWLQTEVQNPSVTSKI

[3] = Solubility in sodium phosphate buffer at pH 7.4; type: physicochemical
Procedure, shortened: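 Solubility measured in sodium phosphate buffer, 100 mM, pH 7.4, following a previously described procedure.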

Row | SMILES | IC50 [1] | IC50 [2] | solubility [3]
1 | O=C(O)CC[C@H](NC(=O)CNC(=O)NC1CCCCC1)C(=O)O | > 100 µM | > 100 µM | > 500 µM
2 | CSCC[C@H](NC(=O)[C@H](Cc1ccccc1)NC(=O)CCCCCNC(=O)NC1CCCCC1)C(=O)O | 0.87 µM |  | > 500 µM
3 | CC[C@H](C)[C@H](NC(=O)[C@H](Cc1ccccc1)NC(=O)CCCCCNC(=O)NC1CCCCC1)C(=O)O | 0.13 µM |  | > 500 µM
4 | NC(N)=NCCC[C@H](NC(=O)CCCCCNC(=O)NC1CCCCC1)C(=O)O | > 100 µM | 0.23 µM | > 500 µM
5 | O=C(CCCCCNC(=O)NC1CCCCC1)N[C@@H](Cc1ccccc1)C(=O)N[C@@H](Cc1ccccc1)C(=O)O | 0.1 µM |  | > 500 µM
6 | CC(C)[C@H](NC(=O)CCCCCNC(=O)NC1CCCCC1)C(=O)O | 41 µM | 0.56 µM | > 500 µM
7 | N=C(N)NCCC[C@H](NC(=O)CCCNC(=O)NC12CC3CC(CC(C3)C1)C2)C(=O)O |  | 16 µM | > 500 µM
8 | O=C(CCCCCNC(=O)NC1CCCCC1)N[C@@H](Cc1cnc[nH]1)C(=O)O | > 100 µM | 0.06 µM | > 500 µM
9 | O=C(CCCCCNC(=O)NC1CCCCC1)N[C@@H](Cc1ccccc1)C(=O)N[C@@H](Cc1ccc(O)cc1)C(=O)O | 0.23 µM |  | > 500 µM
10 | O=C(O)C[C@H](NC(=O)CCCCCNC(=O)NC12CC3CC(CC(C3)C1)C2)C(=O)O | > 100 µM |  | > 500 µM
11 | CSCC[C@H](NC(=O)CCCNC(=O)NC12CC3CC(CC(C3)C1)C2)C(=O)O |  | 4.8 µM | > 500 µM
12 | O=C(O)CNC(=O)CCCCCNC(=O)NC12CC3CC(CC(C3)C1)C2 | > 100 µM |  | > 500 µM
13 | O=C(CCCCCNC(=O)NC12CC3CC(CC(C3)C1)C2)N[C@@H](CO)C(=O)O | > 100 µM |  | > 500 µM
14 | O=C(CCCNC(=O)NC12CC3CC(CC(C3)C1)C2)N[C@@H](Cc1cnc[nH]1)C(=O)O |  | 0.05 µM | > 500 µM
15 | O=C(CCCCCNC(=O)NC1CCCCC1)N[C@@H](Cc1ccccc1)C(=O)N1CCC[C@H]1C(=O)O | 0.1 µM |  | > 500 µM
16 | O=C(O)CCCCCNC(=O)NC12CC3CC(CC(C3)C1)C2 | > 100 µM |  | 
17 | CC(C)C[C@H](NC(=O)CCCNC(=O)NC12CC3CC(CC(C3)C1)C2)C(=O)O |  | 15 µM | > 500 µM
18 | O=C(CCCCCNC(=O)NC1CCCCC1)N[C@@H](Cc1ccccc1)C(=O)N[C@@H](CO)C(=O)O | 2.4 µM |  | > 500 µM
19 | O=C(O)CCCCCNC(=O)NC1CCCCC1 | > 100 µM | 24 µM | 
20 | O=C(CCCNC(=O)NC1CCCCC1)N[C@@H](Cc1cnc[nH]1)C(=O)O | 30 µM | 0.05 µM | > 500 µM
21 | O=C(O)CNC(=O)CCCNC(=O)NC12CC3CC(CC(C3)C1)C2 |  | > 100 µM | > 500 µM
22 | O=C(CCCNC(=O)NC12CC3CC(CC(C3)C1)C2)N[C@@H](Cc1ccccc1)C(=O)O |  | 0.8 µM | > 500 µM
23 | C[C@H](NC(=O)[C@H](Cc1ccccc1)NC(=O)CCCCCNC(=O)NC1CCCCC1)C(=O)O | 0.26 µM |  | > 500 µM
24 | O=C(CCCCCNC(=O)NC12CC3CC(CC(C3)C1)C2)N[C@@H](Cc1c[nH]c2ccccc12)C(=O)O | 41 µM |  | > 500 µM
25 | O=C(O)CCCNC(=O)NC1CCCCC1 | 36 µM | 1.9 µM | 
26 | N=C(N)NCCC[C@H](NC(=O)[C@H](Cc1ccccc1)NC(=O)CCCCCNC(=O)NC1CCCCC1)C(=O)O | 2.1 µM |  | > 500 µM
27 | O=C(CCCCCNC(=O)NC1CCCCC1)N[C@@H](Cc1ccccc1)C(=O)O (stereo in doubt; form 2) | 1 µM |  | > 500 µM
28 | O=C(CCCCCNC(=O)NC1CCCCC1)N[C@@H](Cc1ccccc1)C(=O)N[C@@H](Cc1cnc[nH]1)C(=O)O | 5.5 µM |  | > 500 µM
29 | O=C(O)CC[C@H](NC(=O)[C@H](Cc1ccccc1)NC(=O)CCCCCNC(=O)NC1CCCCC1)C(=O)O | > 100 µM |  | > 500 µM
30 | O=C(CCCCCNC(=O)NC12CC3CC(CC(C3)C1)C2)N[C@@H](Cc1ccc(O)cc1)C(=O)O | 80 µM |  | > 500 µM
